From ChEMBL document CHEMBL1250546, “Synthesis of non-purine analogs of 6-aryl-9-benzylpurines, and their antimycobacterial activities. Compounds modified in the imidazole ring” (Bioorg Med Chem, 2010)
≈ marks a conversion by molar mass, not a printed value.

Experiments:
Assay type in all cases: functional
[1] = test system: Mycobacterium tuberculosis; assay: Antibacterial activity against isoniazid-resistant Mycobacterium tuberculosis after 7 days by microplate alamar blue assay; conditions: 168 h
Procedure, shortened: (§1)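 Microplate alamar blue assay in 7H12 medium against M. tuberculosis H37Rv ATCC 27294 and against rifampicin-, isoniazid-, streptomycin- and kanamycin-resistant Mtb strains. Bacteria were incubated with test samples for 7 days, then fluorescence was read. MIC is the lowest concentration giving at least a 90% fluorescence reduction relative to untreated controls.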

[2] = test system: Mycobacterium tuberculosis; assay: Antibacterial activity against kanamycin-resistant Mycobacterium tuberculosis after 7 days by microplate alamar blue assay; conditions: 168 h; procedure, shortened: as §1
[3] = test system: Mycobacterium tuberculosis; assay: Antibacterial activity against streptomycin-resistant Mycobacterium tuberculosis after 7 days by microplate alamar blue assay; conditions: 168 h
[4] = test system: Mycobacterium tuberculosis; assay: Antibacterial activity against rifampicin-resistant Mycobacterium tuberculosis after 7 days by microplate alamar blue assay; conditions: 168 h
[5] = test system: Mycobacterium tuberculosis; assay: Antibacterial activity against clofazimine-resistant Mycobacterium tuberculosis after 7 days by microplate alamar blue assay; conditions: 168 h
[6] = test system: Mycobacterium tuberculosis; assay: Antibacterial activity against multidrug-resistant Mycobacterium tuberculosis H37Rv carrying luxAB incubated for 10 days under low oxygen followed by 28 hrs normoxic recovery by low-oxygen-recovery assay
Procedure, shortened: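 Low-oxygen-recovery assay using low-oxygen-adapted M. tuberculosis H37Rv luxAB, which carries a luciferase reporter, in 7H12 medium in microplate format. Cultures were incubated 10 days under low oxygen, then given 28 h of normoxic recovery before luminescence was read. MIC is the lowest concentration giving at least a 90% luminescence reduction relative to untreated controls.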

[7] = test system: Mycobacterium tuberculosis; assay: Antibacterial activity against multidrug-resistant Mycobacterium tuberculosis H37Rv carrying luxAB at 128 uM incubated for 10 days under low oxygen followed by 28 hrs normoxic recovery by low-oxygen-recovery assay relative to control

Row | Structure (SMILES) | MIC [1] [µM] | MIC [2] [µM] | MIC [3] [µM] | MIC [4] [µM] | MIC [5] [µM] | MIC [6] [µM] | inhibition at 128 µM [7] [%]
1 | COc1c(N2C[C@@H]3CCCN[C@@H]3C2)c(F)cc2c(=O)c(C(=O)O)cn(C3CC3)c12 [MOXIFLOXACIN] | 0.3 (≈ 0.12 µg/mL) | 0.34 (≈ 0.136 µg/mL) |  |  |  |  | 
2 | O=[N+]([O-])c1cn2c(n1)OC[C@@H](OCc1ccc(OC(F)(F)F)cc1)C2 [PRETOMANID] | 0.07 (≈ 0.0251 µg/mL) | 0.22 (≈ 0.079 µg/mL) | 0.1 (≈ 0.0359 µg/mL) | 0.17 (≈ 0.0611 µg/mL) | 0.54 (≈ 0.194 µg/mL) |  | 
3 | COc1ccc(Cn2ccc3c(-c4cccs4)ncnc32)cc1 | 0.14 (≈ 0.045 µg/mL) | 0.12 (≈ 0.0386 µg/mL) | 0.26 (≈ 0.0836 µg/mL) | 0.13 (≈ 0.0418 µg/mL) | 0.18 (≈ 0.0579 µg/mL) | 60 (≈ 19.3 µg/mL) | 
4 | COc1ccc(Cn2ccc3c(-c4ccco4)nc(OC)nc32)cc1 | 0.09 (≈ 0.0302 µg/mL) | 0.1 (≈ 0.0335 µg/mL) | 0.09 (≈ 0.0302 µg/mL) | 0.09 (≈ 0.0302 µg/mL) | 0.07 (≈ 0.0235 µg/mL) | 87 (≈ 29.2 µg/mL) | 
5 | COc1ccc(Cn2ccc3c(-c4ccco4)ncnc32)cc1 | 0.13 (≈ 0.0397 µg/mL) | 0.1 (≈ 0.0305 µg/mL) | 0.18 (≈ 0.055 µg/mL) | 0.14 (≈ 0.0427 µg/mL) | 0.16 (≈ 0.0489 µg/mL) | > 128 | 82
6 | NNC(=O)c1ccncc1 [ISONIAZID] | > 8 | 0.39 (≈ 0.0535 µg/mL) | 0.24 (≈ 0.0329 µg/mL) | 0.25 (≈ 0.0343 µg/mL) |  |  | 
7 | COc1ccc(Cn2nnc3c(-c4ccco4)ncnc32)cc1 |  |  |  |  |  | > 128 | 61
8 | COc1ccc(Cn2cnc3c(-c4ccco4)ncnc32)cc1 |  |  |  |  |  | > 128 | 88
9 | COc1ccc(Cn2cnc3c(-c4ccco4)nc(Cl)nc32)cc1 | 0.15 (≈ 0.0511 µg/mL) | 0.16 (≈ 0.0545 µg/mL) | 0.56 (≈ 0.191 µg/mL) | 0.15 (≈ 0.0511 µg/mL) | 0.47 (≈ 0.16 µg/mL) | > 128 | 82
10 | CN[C@@H]1[C@H](O[C@H]2[C@H](O[C@H]3[C@H](O)[C@@H](O)[C@H](N=C(N)N)[C@@H](O)[C@@H]3N=C(N)N)O[C@@H](C)[C@]2(O)C=O)O[C@@H](CO)[C@H](O)[C@H]1O [STREPTOMYCIN] | 0.13 (≈ 0.0756 µg/mL) | 0.98 (≈ 0.57 µg/mL) | > 16 | 0.21 (≈ 0.122 µg/mL) | 0.33 (≈ 0.192 µg/mL) |  | 
11 | COc1ccc(Cn2ncc3c(-c4ccco4)ncnc32)cc1 |  |  |  |  |  | > 128 | 60
12 | COc1ccc(Cn2ccc3c(-c4ccco4)nc(Cl)nc32)cc1 | 0.12 (≈ 0.0408 µg/mL) | 0.1 (≈ 0.034 µg/mL) | 0.08 (≈ 0.0272 µg/mL) | 0.1 (≈ 0.034 µg/mL) | 0.06 (≈ 0.0204 µg/mL) | > 128 | 88
13 | CO[C@H]1/C=C/O[C@@]2(C)Oc3c(C)c(O)c4c(O)c(c(/C=N/N5CCN(C)CC5)c(O)c4c3C2=O)NC(=O)/C(C)=C\C=C\[C@H](C)[C@H](O)[C@@H](C)[C@@H](O)[C@@H](C)[C@H](OC(C)=O)[C@@H]1C [RIFAMPIN] | 0.02 (≈ 0.0165 µg/mL) | 0.02 (≈ 0.0165 µg/mL) | 0.04 (≈ 0.0329 µg/mL) | > 4 | 0.02 (≈ 0.0165 µg/mL) |  | 
14 | COc1ccc(Cn2ccc3c(-c4cccs4)nc(Cl)nc32)cc1 | 0.09 (≈ 0.032 µg/mL) | 0.08 (≈ 0.0285 µg/mL) | 0.06 (≈ 0.0214 µg/mL) | 0.14 (≈ 0.0498 µg/mL) | < 0.05 | 120 (≈ 42.7 µg/mL) | 
